Where a name gives a salt, the structure may show the parent alone. Where only a bound is given, the exact number is not on record here.

The first experiment deals with Thoracic aorta. Nature of the experiment: Vasorelaxant activity in Wister rat thoracic aorta rings assessed as reduction in maximal noradrenaline-induced spasms. Type of experiment: functional, tissue-based. The gist of the method: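 Aortic preparations equilibrated for 2 h at 2 g resting tension. Contraction to norepinephrine hydrochloride (10^-6 M) was recorded before and after exposure to increasing concentrations of compound. Compounds came from a 0.01 M DMSO stock. Vehicle controls used DMSO alone at matching concentrations.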
By IC50 is commonly meant the concentration that inhibits the measured activity by half. Regarding `CN1CCN(CCC(=O)NNc2nncc3ccccc23)CC1`, the 50% inhibitory concentration (IC50) worked out at 360 µM.

In the case of `O=C(CCN1CCN(c2cccc(C(F)(F)F)c2)CC1)NNc1nncc2ccccc12`, the IC50 came to 500 µM. On the same count and under the same terms, with `CCOC(=O)N1CCN(CC(=O)NNc2nncc3ccccc23)CC1` the figure was more than 1000 µM; with `CN1CCN(CC(=O)NNc2nncc3ccccc23)CC1`, 160 µM. On the same count and under the same terms, the figure for `O=C(CCN1CCN(c2ccccc2)CC1)NNc1nncc2ccccc12` is 270 µM; for `O=C(CCN1CCN(c2ccc(Cl)cc2)CC1)NNc1nncc2ccccc12` it is 700 µM. Consider `O=C(CN1CCN(c2ccccc2)CC1)NNc1nncc2ccccc12`, for which the IC50 was 560 µM.

On to `O=C(CN1CCOCC1)NNc1nncc2ccccc12`, for which the 50% inhibitory concentration (IC50) worked out at 430 µM. The same measure, in the same setting: with `O=C(Cn1ccnc1)NNc1nncc2ccccc12` the figure was 610 µM; with `O=C(CCN1CCOCC1)NNc1nncc2ccccc12`, 580 µM.

`COc1ccccc1N1CCN(CCC(=O)NNc2nncc3ccccc23)CC1`: the IC50 is 100 µM. On the same count and under the same terms, the figure for `COc1ccccc1N1CCN(CC(=O)NNc2nncc3ccccc23)CC1` is 550 µM; for `COc1cc2nc(N3CCN(C(=O)c4ccco4)CC3)nc(N)c2cc1OC` [PRAZOSIN HYDROCHLORIDE] it is 480 µM; for `O=C(CN1CCN(c2cccc(C(F)(F)F)c2)CC1)NNc1nncc2ccccc12` it is 410 µM. Same read-out and setting: the figure for `CCOC(=O)N1CCN(CCC(=O)NNc2nncc3ccccc23)CC1` is more than 1000 µM; for `O=C(CCn1ccnc1)NNc1nncc2ccccc12` it is 810 µM; for `O=C(CN1CCN(c2ccc(Cl)cc2)CC1)NNc1nncc2ccccc12` it is 450 µM.

The subject of another experiment is Thoracic aorta. The experiment is described as follows: Ratio of IC50 for prazosin to IC50 for compound in noradrenaline-contracted Wister rat thoracic aorta rings. Type of experiment: functional.
As to `CN1CCN(CC(=O)NNc2nncc3ccccc23)CC1`, the “Ratio IC50” value came out at 3. In the case of `COc1ccccc1N1CCN(CCC(=O)NNc2nncc3ccccc23)CC1`, the “Ratio IC50” value came out at 5.
